The source made the active and inactive calls. No cut-off for these calls is given here.

Test system in the first experiment: not listed separately
Briefly: Cytotoxicity against human S1 cells after 72 hrs by MTT assay. In kind it is functional, cell-based. Particulars: S1, 72 h. Summed up: (§1)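 Cells kept as adherent monolayers in DMEM with 10% FBS, 37°C, 5% CO2. Trypsin-harvested, seeded at 5 × 10^3 cells/well, then exposed to compound at 0.1 to 100 µM for 72 h. MTT (4 mg/ml) added for 4 h, formazan dissolved in DMSO, absorbance read at 570 nm. At least three experiments, each in triplicate; mean±SD.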
On the technique in general: Tetrazolium dyes change colour on reduction, which living cells bring about.
As for `COc1cc(CCC(=O)CC(C)=O)ccc1O`, it took 98.2 µM to reach half-maximal inhibition (IC50).

Consider `COc1ccc(/C=C/c2cc(C)n[nH]2)cc1`, for which the concentration for half-maximal inhibition (IC50) (in general, the concentration that inhibits the measured activity by half) turned out to be 8.4 µM. This IC50 lies about 12-fold lower than the previous one.

Molecule `COc1ccc(/C=C/c2cc(C)no2)cc1OC` registered an IC50 greater than 100 µM.

Molecule `COc1ccc(/C=C/c2cc(C)no2)cc1` came in with a concentration for half-maximal inhibition (IC50) of 76.4 µM.

Test system in the next experiment: not listed separately
Briefly: Cytotoxicity against human PC3 cells after 72 hrs by MTT assay. In kind it is functional, cell-based. Particulars: PC-3, 72 h. Summed up: as §1
For the molecule `COc1cc(CCC(=O)CC(C)=O)ccc1O`, the IC50 was greater than 100 µM.

`COc1ccc(/C=C/c2cc(C)n[nH]2)cc1` came in with an IC50 of 8.9 µM.

Consider `COc1ccc(/C=C/c2cc(C)no2)cc1OC`, for which the IC50 was greater than 100 µM.

For `COc1ccc(/C=C/c2cc(C)no2)cc1`, the half-maximal inhibitory concentration (IC50) was greater than 100 µM.

Test system in another experiment: not listed separately
Briefly: Cytotoxicity against mouse NIH/3T3 cells after 72 hrs by MTT assay. In kind it is cell-based. Particulars: NIH3T3, 72 h. The procedure, abridged:
as §1
Consider `COc1ccc(/C=C/c2cc(C)n[nH]2)cc1`, for which the 50% inhibitory concentration (IC50) stood at 19.9 µM.

Take `COc1ccc(/C=C/c2cc(C)no2)cc1OC`: 93.2 µM corresponded to half-maximal inhibition (IC50).

Regarding `COc1ccc(/C=C/c2cc(C)no2)cc1`, the IC50 is greater than 100 µM.

The next experiment concerns HEK293. Briefly: Cytotoxicity against HEK293 cells expressing pcDNA3.1 after 72 hrs by MTT assay. To be noted: Homo sapiens, HEK293, 72 h. In kind it is cell-based. The procedure, abridged: as §1
In turn, `COc1ccc(/C=C/c2cc(C)n[nH]2)cc1` had an IC50 of 12.9 µM.

With `COc1ccc(/C=C/c2cc(C)no2)cc1OC`, half-maximal inhibition (IC50) was put at 63.2 µM. Against the preceding molecule, the IC50 is about 4.9-fold higher.

In turn, `COc1ccc(/C=C/c2cc(C)no2)cc1` had a 50% inhibitory concentration (IC50) of 58.3 µM.

Test system in a further experiment: not listed separately
Briefly: Cytotoxicity against human HCT116 cells after 72 hrs by MTT assay. In kind it is functional, cell-based. To be noted: HCT-116, 72 h. The procedure, abridged: as §1
Turning to `COc1cc(CCC(=O)CC(C)=O)ccc1O`, half-maximal inhibition (IC50) required 80.8 µM.

As for `COc1ccc(/C=C/c2cc(C)n[nH]2)cc1`, the half-maximal inhibitory concentration (IC50) worked out at 9.4 µM.

In turn, `COc1ccc(/C=C/c2cc(C)no2)cc1OC` yielded a half-inhibitory concentration (IC50) of 87.4 µM.

`COc1ccc(/C=C/c2cc(C)no2)cc1` registered an IC50 of 22.4 µM.

Another experiment has as its system HEK293. Briefly: Resistance index, ratio of IC50 for HEK293 cells expressing ABCB1 to IC50 for HEK293 cells expressing pcDNA3.1. Also noted: species or system Homo sapiens.
Details: not given
The procedure, abridged:
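Fold resistance is the IC50 in P-glycoprotein-overexpressing HEK293/ABCB1 cells divided by the IC50 in empty-vector HEK293/pcDNA3.1 cells. IC50s from the 72 h MTT assay; paclitaxel was the positive-control ABCB1 substrate.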
For the molecule `COc1cc(CCC(=O)CC(C)=O)ccc1O`, the “Ratio IC50” value is recorded as 1.

In the case of `COc1ccc(/C=C/c2cc(C)n[nH]2)cc1`, the “Ratio IC50” value came out at 1.3.

Regarding `COc1ccc(/C=C/c2cc(C)no2)cc1OC`, the “Ratio IC50” value stood at 1.2.

On to `COc1ccc(/C=C/c2cc(C)no2)cc1`, for which the “Ratio IC50” value is 1.1.

The next experiment deals with HEK293. Briefly: Cytotoxicity against HEK293 cells expressing ABCB1 after 72 hrs by MTT assay. To be noted: Homo sapiens, HEK293, 72 h. It counts as functional, cell-based. The procedure, abridged:
as §1
The molecule `COc1cc(CCC(=O)CC(C)=O)ccc1O` gave a concentration for half-maximal inhibition (IC50) of 92.5 µM.

The molecule `COc1ccc(/C=C/c2cc(C)n[nH]2)cc1` gave an IC50 of 16.5 µM. Compared with the last molecule, the IC50 is about 5.6-fold lower.

As to `COc1ccc(/C=C/c2cc(C)no2)cc1OC`, the IC50 was found to be 77.8 µM.

The molecule `COc1ccc(/C=C/c2cc(C)no2)cc1` yielded an IC50 of 66.3 µM.

The subject of a further experiment is DU-145. Briefly: Cytotoxicity against human DU145 cells after 72 hrs by MTT assay. It counts as functional, cell-based. Particulars: DU-145, 72 h. Summed up:
as §1
Molecule `COc1ccc(/C=C/c2cc(C)no2)cc1OC` came in with a concentration for half-maximal inhibition (IC50) greater than 100 µM.

Take `COc1ccc(/C=C/c2cc(C)no2)cc1`: the IC50 is greater than 100 µM.

The subject of another experiment is HCT-116. Briefly: Induction of morphological changes in human HCT116 cells up to 100 uM after 68 hrs by inverted microscopy. It counts as functional, cell-based.
Details: not given
The procedure, abridged: (§2)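 Cells grown in DMEM/10% FBS and treated in triplicate for 68 h. Photographed with an inverted microscope at 20X alongside untreated wells. Images scored double-blind for cell size, shape, number and debris.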
Turning to `COc1cc(CCC(=O)CC(C)=O)ccc1O`, the result was inactive.

The test system of a further experiment is MCF7. Briefly: Cytotoxicity against human MCF7 cells after 72 hrs by MTT assay. To be noted: MCF7, 72 h. It counts as functional, cell-based. The procedure, abridged: as §1
`COc1cc(CCC(=O)CC(C)=O)ccc1O` had an IC50 greater than 100 µM.

`COc1ccc(/C=C/c2cc(C)n[nH]2)cc1` displayed an IC50 of 9.7 µM.

As for `COc1ccc(/C=C/c2cc(C)no2)cc1OC`, the IC50 was greater than 100 µM.

On to `COc1ccc(/C=C/c2cc(C)no2)cc1`, for which the IC50 is greater than 100 µM.

The subject of a further experiment is MDA-MB-231. Briefly: Cytotoxicity against human MDA-MB-231 cells after 72 hrs by MTT assay. It counts as functional, cell-based. Particulars: MDA-MB-231, 72 h. Summed up:
as §1
Molecule `COc1cc(CCC(=O)CC(C)=O)ccc1O` showed an IC50 greater than 100 µM.

`COc1ccc(/C=C/c2cc(C)n[nH]2)cc1`: inhibition was half-maximal at 10.7 µM (IC50). In other words, the double-digit micromolar range.

The test system of a further experiment is MDCK. Briefly: Cytotoxicity against MDCK cells after 72 hrs by MTT assay. It counts as cell-based. To be noted: Canis lupus familiaris. Summed up: as §1
In the case of `COc1cc(CCC(=O)CC(C)=O)ccc1O`, the IC50 is 72.5 µM.

`COc1ccc(/C=C/c2cc(C)no2)cc1OC` gave an IC50 of 44.7 µM.

Take `COc1ccc(/C=C/c2cc(C)no2)cc1`: the IC50 came to 70.2 µM.

For a further experiment, the system named is PC-3. Briefly: Induction of morphological changes in human PC3 cells up to 100 uM after 68 hrs by inverted microscopy.
Details: not given
It counts as functional, cell-based. The procedure, abridged:
as §2
With `COc1cc(CCC(=O)CC(C)=O)ccc1O`, the outcome was inactive.

Source of the values: ChEMBL document CHEMBL3400039, “Design, synthesis and in vitro cell-based evaluation of the anti-cancer activities of hispolon analogs” (Bioorg Med Chem, 2015).
